Measurements published in ChEMBL document CHEMBL1145212, “Fluorinated diaryl sulfides as serotonin transporter ligands: synthesis, structure-activity relationship study, and in vivo evaluation of fluorine-18-labeled compounds as PET imaging agents” (J Med Chem, 2005).

What was measured:
[1] = system: Rattus norvegicus; test: Biodistribution of [18F]AFE in rat thalamus at 90 min postinjection in vivo; type: ADME, organism-based; conditions: 1.5 h
How it was run: (§1)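 Male Sprague-Dawley rats, three per group, received ~20 µCi of the F-18 radioligand in saline by tail-vein injection. Rats were anesthetized with CO2 and decapitated at 10, 30, 60, 90 or 120 min. Blood and brain regions were weighed and gamma-counted. %ID/g was decay- and tail-residual-corrected against F-18 standards made from the injectate and reported as mean ± SD.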

[2] = system: Rattus norvegicus; test: Biodistribution of [18F]AFE in rat frontal cortex at 60 min postinjection in vivo; type: ADME, organism-based; conditions: 1 h; how it was run: as §1
[3] = system: Rattus norvegicus; test: Biodistribution of [18F]-AFE in rat striatum 60 min postinjection in vivo; type: ADME, organism-based; conditions: 1 h
How it was run: (§2)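 Male Sprague-Dawley rats, three per time point, received the F-18 radioligand in saline (~20 µCi per rat at injection) by tail vein. Under CO2 anesthesia they were decapitated at 10, 30, 60, 90 or 120 min. Blood and dissected brain regions were weighed and gamma counted. Activity was decay-corrected, and injected dose was corrected for tail residual activity. Uptake was expressed as %ID/g versus injectate standards, mean ± SD.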

[4] = species on record: Rattus norvegicus; test: Specific binding of [18F]-AFA in thalamus of rat pretreated with compound 7e; n=3; type: functional
[5] = system: Rattus norvegicus; test: Biodistribution of [18F]AFE in rat blood at 90 min postinjection in vivo; type: ADME, organism-based; conditions: 1.5 h; how it was run: as §1
[6] = system: Rattus norvegicus; test: Biodistribution of [18F]AFE in rat blood at 60 min postinjection in vivo; type: ADME, organism-based; conditions: 1 h; how it was run: as §1
[7] = system: Rattus norvegicus; test: Biodistribution of [18F]-AFE in rat cerebellum at 30 min postinjection in vivo; type: ADME, organism-based; conditions: 0.5 h; how it was run: as §2
[8] = system: Rattus norvegicus; test: Biodistribution of [18F]-AFE in rat striatum at 90 min postinjection in vivo; type: ADME, organism-based; conditions: 1.5 h; how it was run: as §2
[9] = system: Rattus norvegicus; test: Biodistribution of [18F]AFE in rat thalamus at 120 min postinjection in vivo; type: ADME, organism-based; conditions: 2 h; how it was run: as §1
[10] = system: Rattus norvegicus; test: Biodistribution of [18F]AFE in rat thalamus at 10 min postinjection in vivo; type: ADME, organism-based; how it was run: as §1
[11] = system: Rattus norvegicus; test: Biodistribution of [18F]AFE in rat blood at 120 min postinjection in vivo; type: ADME, organism-based; conditions: 2 h; how it was run: as §1
[12] = system: Rattus norvegicus; test: Biodistribution of [18F]-AFE in rat striatum at 10 min postinjection in vivo; type: ADME, organism-based; how it was run: as §2
[13] = system: Rattus norvegicus; test: Biodistribution of [18F]AFE in rat striatum at 30 min postinjection in vivo; type: ADME, organism-based; conditions: 0.5 h; how it was run: as §1
[14] = system: Rattus norvegicus; test: Biodistribution of [18F]-AFE in rat frontal cortex at 30 min postinjection in vivo; type: ADME, organism-based; conditions: 0.5 h; how it was run: as §2
[15] = system: Rattus norvegicus; test: Biodistribution of [18F]-AFE in rat cerebellum at 120 min postinjection in vivo; type: ADME, organism-based; conditions: 2 h; how it was run: as §2
[16] = species on record: Rattus norvegicus; test: Specific binding of [18F]AFA in hippocampus of rat pretreated with compound 7e; n=3; type: functional
[17] = species on record: Rattus norvegicus; test: Specific binding of [18F]AFA in striatum of rat pretreated with compound 7e; n=3; type: functional
[18] = system: Rattus norvegicus; test: Biodistribution of [18F]AFE in rat cerebellum at 90 min postinjection in vivo; type: ADME, organism-based; conditions: 1.5 h; how it was run: as §1
[19] = system: Rattus norvegicus; test: Biodistribution of [18F]AFE in rat hypothalamus at 10 min postinjection in vivo; type: ADME, organism-based; how it was run: as §1
[20] = system: Rattus norvegicus; test: Biodistribution of [18F]AFE in rat hippocampus at 90 min postinjection in vivo; type: ADME, organism-based; conditions: 1.5 h; how it was run: as §1
[21] = system: Rattus norvegicus; test: Biodistribution of [18F]AFE in rat hypothalamus at 30 min postinjection in vivo; type: ADME, organism-based; conditions: 0.5 h; how it was run: as §1
[22] = system: Rattus norvegicus; test: Biodistribution of [18F]AFE in rat frontal cortex at 90 min postinjection in vivo; type: ADME, organism-based; conditions: 1.5 h; how it was run: as §1
[23] = system: Rattus norvegicus; test: Biodistribution of [18F]AFE in rat hippocampus at 120 min postinjection in vivo; type: ADME, organism-based; conditions: 2 h; how it was run: as §1
[24] = system: Rattus norvegicus; test: Biodistribution of [18F]AFE in rat hippocampus at 10 min postinjection in vivo; type: ADME, organism-based; how it was run: as §1
[25] = species on record: Rattus norvegicus; test: Specific binding of [18F]AFA in hypothalamus of rat pretreated with compound 7e; n=3; type: functional
[26] = system: Rattus norvegicus; test: Biodistribution of [18F]AFE in rat frontal cortex at 120 min postinjection in vivo; type: ADME, organism-based; conditions: 2 h; how it was run: as §1
[27] = system: Rattus norvegicus; test: Biodistribution of [18F]AFE in rat hypothalamus at 120 min postinjection in vivo; type: ADME, organism-based; conditions: 2 h; how it was run: as §1
[28] = system: Rattus norvegicus; test: Biodistribution of [18F]AFE in rat hypothalamus at 60 min postinjection in vivo; type: ADME, organism-based; conditions: 1 h; how it was run: as §1
[29] = system: Rattus norvegicus; test: Biodistribution of [18F]-AFE in rat blood at 30 min postinjection in vivo; type: ADME, organism-based; conditions: 0.5 h; how it was run: as §2
[30] = system: Rattus norvegicus; test: Biodistribution of [18F]AFE in rat blood at 10 min postinjection in vivo; type: ADME, organism-based; how it was run: as §1
[31] = system: Rattus norvegicus; test: Biodistribution of [18F]AFE in rat hippocampus at 30 min postinjection in vivo; type: ADME, organism-based; conditions: 0.5 h; how it was run: as §1
[32] = system: Rattus norvegicus; test: Biodistribution of [18F]AFE in rat hypothalamus at 90 min postinjection in vivo; type: ADME, organism-based; conditions: 1.5 h; how it was run: as §1
[33] = system: Rattus norvegicus; test: Biodistribution of [18F]AFE in rat thalamus at 30 min postinjection in vivo; type: ADME, organism-based; conditions: 0.5 h; how it was run: as §1
[34] = system: Rattus norvegicus; test: Biodistribution of [18F]AFE in rat hippocampus at 60 min postinjection in vivo; type: ADME, organism-based; conditions: 1 h; how it was run: as §1
[35] = system: Rattus norvegicus; test: Biodistribution of [18F]AFE in rat cerebellum at 60 min postinjection in vivo; type: ADME, organism-based; conditions: 1 h; how it was run: as §1
[36] = system: Rattus norvegicus; test: Biodistribution of [18F]AFE in rat striatum at 120 min postinjection in vivo; type: ADME, organism-based; conditions: 2 h; how it was run: as §1
[37] = system: Rattus norvegicus; test: Biodistribution of [18F]AFE in rat frontal cortex at 10 min postinjection in vivo; type: ADME, organism-based; how it was run: as §1
[38] = species on record: Rattus norvegicus; test: Specific binding of [18F]AFA in frontal cortex of rat pretreated with compound 7e; n=3; type: functional
[39] = system: Rattus norvegicus; test: Biodistribution of [18F]AFE in rat thalamus at 60 min postinjection in vivo; type: ADME, organism-based; conditions: 1 h; how it was run: as §1
[40] = system: Rattus norvegicus; test: Biodistribution of [18F]AFE in rat cerebellum at 10 min postinjection in vivo; type: ADME, organism-based; how it was run: as §1

Biodistribution [1]: 0.17 %ID/g | Biodistribution [2]: 0.19 %ID/g | Biodistribution [3]: 0.21 %ID/g | Biodistribution [5]: 0.04 %ID/g | Biodistribution [6]: 0.07 %ID/g | Biodistribution [7]: 0.13 %ID/g | Biodistribution [8]: 0.1 %ID/g | Biodistribution [9]: 0.13 %ID/g | Biodistribution [10]: 0.58 %ID/g | Biodistribution [11]: 0.02 %ID/g | Biodistribution [12]: 0.51 %ID/g | Biodistribution [13]: 0.33 %ID/g | Biodistribution [14]: 0.32 %ID/g | Biodistribution [15]: 0.02 %ID/g | Biodistribution [18]: 0.03 %ID/g | Biodistribution [19]: 0.51 %ID/g | Biodistribution [20]: 0.09 %ID/g | Biodistribution [21]: 0.41 %ID/g | Biodistribution [22]: 0.08 %ID/g | Biodistribution [23]: 0.07 %ID/g | Biodistribution [24]: 0.38 %ID/g | Biodistribution [26]: 0.06 %ID/g | Biodistribution [27]: 0.1 %ID/g | Biodistribution [28]: 0.24 %ID/g | Biodistribution [29]: 0.13 %ID/g | Biodistribution [30]: 0.25 %ID/g | Biodistribution [31]: 0.27 %ID/g | Biodistribution [32]: 0.14 %ID/g | Biodistribution [33]: 0.39 %ID/g | Biodistribution [34]: 0.17 %ID/g | Biodistribution [35]: 0.06 %ID/g | Biodistribution [36]: 0.08 %ID/g | Biodistribution [37]: 0.62 %ID/g | Biodistribution [39]: 0.27 %ID/g | Biodistribution [40]: 0.28 %ID/g
SMILES: CN(C)Cc1ccccc1Sc1ccc(CC[18F])cc1N
Specific binding [4]: 1.06 %ID/g | Specific binding [16]: 0.65 %ID/g | Specific binding [17]: 0.61 %ID/g | Specific binding [25]: 1.21 %ID/g | Specific binding [38]: 0.48 %ID/g
